Measured values as given in ChEMBL document CHEMBL3632511, “Oxopyrido[2,3-d]pyrimidines as Covalent L858R/T790M Mutant Selective Epidermal Growth Factor Receptor (EGFR) Inhibitors” (ACS Med Chem Lett, 2015).

Legend:
A-431 = test: Cytotoxicity against human A431 cells expressing wild-type EGFR assessed as inhibition of cell proliferation after 72 hrs by CellTiter-Glo assay; assay type: cell-based; conditions: A-431, 72 h
[1] = Cytotoxicity against human HCC827 cells harboring EGFR 746 to 750 deletion mutant assessed as inhibition of cell proliferation after 72 hrs by CellTiter-Glo assay; assay type: functional, cell-based; conditions: HCC827, 72 h
NCI-H1975 = test: Cytotoxicity against human NCI-H1975 cells harboring EGFR L858R/T790M double mutant assessed as inhibition of cell proliferation after 72 hrs by CellTiter-Glo assay; assay type: functional, cell-based; conditions: NCI-H1975, 72 h
[2] = Volume of distribution at steady state in Sprague-Dawley rat at 1 mg/kg, iv; assay type: ADME, organism-based; conditions: in vivo, read-out: Vdss
How it was run: (§1)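 Male Sprague Dawley rats, 3 animals per route; mean values. IV dose 1 mg/kg as a DMSO solution. Oral dose 10 mg/kg, in one of three vehicles by compound: 1% Pluronic F68/2% HPMC/15% HPBCD/82% water–methanesulfonic acid pH 4.5; 20% HPBCD/80% water–methanesulfonic acid pH 4.0; or 1% Pluronic F68/2% HPMC/97% water–methanesulfonic acid pH 4.0.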

[3] = Half life in Sprague-Dawley rat at 1 mg/kg, iv; assay type: ADME, organism-based; conditions: in vivo; how it was run: as §1
[4] = Oral bioavailability in Sprague-Dawley rat at 10 mg/kg; assay type: ADME, organism-based; conditions: Sprague-Dawley, in vivo; how it was run: as §1
[5] = AUC (0 to infinity) in Sprague-Dawley rat at 10 mg/kg, po; assay type: ADME, organism-based; parameters: dose 10 mg/kg, route oral, time infinity; conditions: Sprague-Dawley, in vivo; how it was run: as §1
[6] = Selectivity ratio of IC50 for wild type EGFR phosphorylation in human A431 cells to IC50 for EGFR L858R/T790M double mutant phosphorylation in human NCI-H1975 cells; assay type: ADME, cell-based
[7] = Clearance in Sprague-Dawley rat at 1 mg/kg, iv; assay type: ADME, organism-based; conditions: Sprague-Dawley, in vivo; how it was run: as §1
[8] = Selectivity ratio of IC50 for wild type EGFR phosphorylation in human A431 cells to IC50 for EGFR 746 to 750 deletion mutant phosphorylation in human HCC827 cells; assay type: ADME, cell-based
[9] = molecular target: Epidermal growth factor receptor (Homo sapiens, UniProt P00533, L858R/T790M); test: Inhibition of EGFR L858R/T790M double mutant phosphorylation in human NCI-H1975 cells after 60 mins by mesoscale multiplex assay; assay type: cell-based
[10] = molecular target: Epidermal growth factor receptor (Homo sapiens, UniProt P00533); test: Inhibition of wild type EGFR phosphorylation in human A431 cells after 60 mins by mesoscale multiplex assay; assay type: cell-based, A-431
[11] = molecular target: Epidermal growth factor receptor (Homo sapiens, UniProt P00533, 746-750DEL); test: Inhibition of EGFR 746 to 750 deletion mutant phosphorylation in human HCC827 cells after 60 mins by mesoscale multiplex assay; assay type: cell-based
Mus musculus = test: In vivo inhibition of EGFR L858R/T790M double mutant phosphorylation in human NCI-H1975 cells xenografted in athymic nude mouse at 30 mg/kg, po measured at 4 hrs by mesoscale multiplex assay relative to control; assay type: functional
How it was run: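 Female athymic nude mice carried matrigel plugs holding 5 x 10⁶ H1975 cells, n = 3 per group. Control or compound given at 30 mg/kg po. Plugs and plasma taken 4 h after dosing. p-EGFR in plug measured by quantitative MSD assay, given as % p-EGFR/PRAS40 vs control.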

Epidermal growth factor receptor (Homo sapiens, UniProt P00533, L858R/T790M), sequence (P00533 25-1210 T790M/L858R limits assumed): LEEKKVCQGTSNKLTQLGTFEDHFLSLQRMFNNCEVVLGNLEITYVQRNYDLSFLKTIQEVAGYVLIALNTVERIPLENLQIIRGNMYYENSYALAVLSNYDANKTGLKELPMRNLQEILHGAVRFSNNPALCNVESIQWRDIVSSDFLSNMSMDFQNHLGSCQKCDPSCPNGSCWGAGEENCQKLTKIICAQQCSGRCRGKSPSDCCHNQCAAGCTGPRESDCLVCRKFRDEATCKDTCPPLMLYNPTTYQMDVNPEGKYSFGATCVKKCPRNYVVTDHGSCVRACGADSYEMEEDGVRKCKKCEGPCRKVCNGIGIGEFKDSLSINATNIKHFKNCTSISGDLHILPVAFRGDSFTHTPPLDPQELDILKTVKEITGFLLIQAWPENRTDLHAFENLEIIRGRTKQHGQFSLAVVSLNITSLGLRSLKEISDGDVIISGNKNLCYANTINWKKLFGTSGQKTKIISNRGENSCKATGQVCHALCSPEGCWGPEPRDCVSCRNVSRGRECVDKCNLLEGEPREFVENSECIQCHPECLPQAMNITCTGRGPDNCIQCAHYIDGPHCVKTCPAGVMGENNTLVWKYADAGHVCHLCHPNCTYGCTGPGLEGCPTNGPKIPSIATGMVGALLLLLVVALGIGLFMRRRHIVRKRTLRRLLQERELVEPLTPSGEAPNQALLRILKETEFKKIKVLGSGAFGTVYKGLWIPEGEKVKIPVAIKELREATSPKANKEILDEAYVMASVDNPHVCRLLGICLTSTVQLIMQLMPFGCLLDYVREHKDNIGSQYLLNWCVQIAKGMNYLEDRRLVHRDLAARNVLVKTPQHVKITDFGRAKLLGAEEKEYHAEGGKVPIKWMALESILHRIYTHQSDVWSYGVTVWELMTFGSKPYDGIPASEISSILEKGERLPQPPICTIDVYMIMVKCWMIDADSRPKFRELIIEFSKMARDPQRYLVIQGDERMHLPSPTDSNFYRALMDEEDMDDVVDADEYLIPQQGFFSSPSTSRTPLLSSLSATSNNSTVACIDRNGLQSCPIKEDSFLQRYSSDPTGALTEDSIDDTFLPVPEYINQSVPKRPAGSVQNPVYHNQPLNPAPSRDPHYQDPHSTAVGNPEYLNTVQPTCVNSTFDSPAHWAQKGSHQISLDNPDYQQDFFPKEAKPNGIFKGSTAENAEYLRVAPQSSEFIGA
Epidermal growth factor receptor (Homo sapiens, UniProt P00533, 746-750DEL), sequence (P00533 whole entry, looked up, stated change not applied): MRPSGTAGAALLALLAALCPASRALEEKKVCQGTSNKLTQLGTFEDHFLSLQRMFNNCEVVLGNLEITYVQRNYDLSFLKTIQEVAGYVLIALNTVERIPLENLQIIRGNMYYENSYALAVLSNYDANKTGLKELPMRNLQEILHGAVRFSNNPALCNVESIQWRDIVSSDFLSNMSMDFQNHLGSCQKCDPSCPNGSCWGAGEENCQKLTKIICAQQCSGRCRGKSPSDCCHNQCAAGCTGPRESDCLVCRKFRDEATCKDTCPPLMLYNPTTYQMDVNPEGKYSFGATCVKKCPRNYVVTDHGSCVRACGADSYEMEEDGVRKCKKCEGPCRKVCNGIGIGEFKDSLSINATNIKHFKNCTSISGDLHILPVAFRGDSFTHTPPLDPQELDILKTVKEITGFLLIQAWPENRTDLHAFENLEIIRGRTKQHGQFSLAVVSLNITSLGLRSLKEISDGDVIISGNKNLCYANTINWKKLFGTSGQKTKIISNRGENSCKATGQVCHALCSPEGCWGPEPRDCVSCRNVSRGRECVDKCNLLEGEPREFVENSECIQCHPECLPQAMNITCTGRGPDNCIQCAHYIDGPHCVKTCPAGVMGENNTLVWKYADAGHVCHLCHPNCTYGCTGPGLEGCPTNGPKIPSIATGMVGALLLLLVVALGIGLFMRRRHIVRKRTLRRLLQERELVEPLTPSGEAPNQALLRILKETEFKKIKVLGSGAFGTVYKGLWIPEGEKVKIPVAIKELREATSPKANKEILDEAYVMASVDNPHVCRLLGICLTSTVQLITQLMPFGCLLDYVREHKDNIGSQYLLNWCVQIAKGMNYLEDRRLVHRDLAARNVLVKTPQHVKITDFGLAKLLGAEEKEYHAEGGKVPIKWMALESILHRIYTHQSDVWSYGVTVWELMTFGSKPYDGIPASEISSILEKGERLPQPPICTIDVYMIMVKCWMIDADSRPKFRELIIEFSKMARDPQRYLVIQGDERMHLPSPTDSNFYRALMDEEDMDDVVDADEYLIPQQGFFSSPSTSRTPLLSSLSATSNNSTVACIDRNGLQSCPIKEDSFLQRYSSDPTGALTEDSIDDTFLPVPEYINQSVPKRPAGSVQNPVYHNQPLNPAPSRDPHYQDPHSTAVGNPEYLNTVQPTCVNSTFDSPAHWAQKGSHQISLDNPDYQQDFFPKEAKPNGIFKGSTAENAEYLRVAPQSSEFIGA
Epidermal growth factor receptor (Homo sapiens, UniProt P00533), sequence (P00533 whole entry): as the sequence (P00533 whole entry, looked up, stated change not applied) above

SMILES	IC50 (A-431) [nM]	IC50 [1] [nM]	IC50 (NCI-H1975) [nM]	also measured
C=CC(=O)Nc1cccc(-n2c(=O)cc(C)c3cnc(Nc4ccc(N5CCN(C(C)=O)CC5)cc4OC)nc32)c1	> 5000	58	30	–
C=CC(=O)Nc1cccc(-n2c(=O)c(Cc3ccccc3)cc3cnc(Nc4ccc(N5CCN(C)CC5)cc4OC)nc32)c1	250	18	4	–
C=CC(=O)Nc1cccc(-n2c(=O)cc(C)c3cnc(Nc4ccc(N5CCOCC5)cc4OC)nc32)c1	–	–	> 10000	–
C=CC(=O)Nc1cccc(-n2c(=O)c(OC)c(C)c3cnc(Nc4ccc(N5CCN(C)CC5)cc4OC)nc32)c1	1390	41	10	–
C=CC(=O)Nc1cccc(-n2c(=O)ccc3cnc(Nc4ccc(N5CCN(C)CC5)cc4OC)nc32)c1	5230	4	8	Vd [2]: 19 L/kg; half-life [3]: 1.4 h; bioavailability [4]: 6.6%; AUC(0-inf) [5]: 0.18 µM·h; Ratio IC50 [6]: 17; clearance [7]: 148 mL/min/kg; Ratio IC50 [8]: 17; IC50 [9]: 3 nM; IC50 [10]: 50 nM; IC50 [11]: 3 nM
C=CC(=O)Nc1cccc(-n2c(=O)cc(C)c3cnc(Nc4ccc(N5CCN(C)CC5)cc4)nc32)c1	> 3000	7	4	inhibition in vivo at 30 mg/kg (Mus musculus): 5%
C=CC(=O)Nc1cccc(-n2c(=O)cc(C)c3cnc(Nc4ccc(N5CCNCC5)cc4OC)nc32)c1	> 1000	211	68	–
